The values below come from PMC3065194 (Biochemical and biophysical research communications, 2010).

The target in one test is integrin CD11b/CD18 (Mus musculus, UniProt P05555+P11835). The test can be described thus: Neutrophil adhesion assay. It is filed as cell-based. To be noted: WT B6 mouse neutrophils, Figure 3B. The method, boiled down:
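Peritoneal neutrophils were isolated from thioglycollate-stimulated 8–10-week-old WT B6 mice and suspended in TBS with 0.5% gelatin in ligand-coated wells. Cells were incubated 10 min at 37°C with 5 μM test compound plus agonist, either Mn²⁺ (0.1 mM) or PMA (15 nM). Plates were inverted 30 min at room temperature to remove non-adherent cells. Adherent cells were counted by imaging microscopy, in triplicate wells.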

In another test the test system is integrin CD11a/CD18. The note with it: related integrin CD11a/CD18; cited from earlier work.

One may read the IC50 as the point on the concentration scale where inhibition reaches its midpoint.

Sequence of integrin CD11b/CD18 (P05555 17-1153): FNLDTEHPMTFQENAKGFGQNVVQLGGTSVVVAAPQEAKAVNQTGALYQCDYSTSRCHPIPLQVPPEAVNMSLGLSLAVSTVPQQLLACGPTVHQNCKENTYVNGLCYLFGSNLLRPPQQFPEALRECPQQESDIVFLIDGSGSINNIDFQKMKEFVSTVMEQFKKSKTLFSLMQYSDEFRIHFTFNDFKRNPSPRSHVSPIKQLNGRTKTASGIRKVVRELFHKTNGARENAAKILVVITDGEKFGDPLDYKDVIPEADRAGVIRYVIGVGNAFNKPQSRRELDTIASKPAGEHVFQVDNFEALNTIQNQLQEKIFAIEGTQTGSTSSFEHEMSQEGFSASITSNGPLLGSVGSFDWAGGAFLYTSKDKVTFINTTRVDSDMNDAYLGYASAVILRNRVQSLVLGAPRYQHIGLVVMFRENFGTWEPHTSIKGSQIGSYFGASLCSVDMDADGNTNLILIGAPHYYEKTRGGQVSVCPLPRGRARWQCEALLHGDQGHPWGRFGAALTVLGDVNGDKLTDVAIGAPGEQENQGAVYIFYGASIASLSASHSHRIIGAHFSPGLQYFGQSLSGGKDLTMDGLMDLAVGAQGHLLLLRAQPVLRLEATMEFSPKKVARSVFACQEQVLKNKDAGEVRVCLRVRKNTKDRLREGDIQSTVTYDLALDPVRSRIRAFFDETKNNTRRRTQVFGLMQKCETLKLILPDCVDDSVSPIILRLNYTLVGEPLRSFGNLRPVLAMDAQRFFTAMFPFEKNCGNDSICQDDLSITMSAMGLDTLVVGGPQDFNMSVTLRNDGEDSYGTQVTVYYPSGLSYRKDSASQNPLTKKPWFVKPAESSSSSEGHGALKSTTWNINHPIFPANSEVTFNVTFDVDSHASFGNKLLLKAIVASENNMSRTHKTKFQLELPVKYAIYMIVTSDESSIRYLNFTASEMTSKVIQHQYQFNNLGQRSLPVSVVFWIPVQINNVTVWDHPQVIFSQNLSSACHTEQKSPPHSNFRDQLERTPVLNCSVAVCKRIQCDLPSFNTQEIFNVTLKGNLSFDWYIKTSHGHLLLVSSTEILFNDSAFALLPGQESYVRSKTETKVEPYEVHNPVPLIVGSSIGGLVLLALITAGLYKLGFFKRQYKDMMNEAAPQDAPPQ
Sequence of integrin CD11b/CD18 (P11835 24-771): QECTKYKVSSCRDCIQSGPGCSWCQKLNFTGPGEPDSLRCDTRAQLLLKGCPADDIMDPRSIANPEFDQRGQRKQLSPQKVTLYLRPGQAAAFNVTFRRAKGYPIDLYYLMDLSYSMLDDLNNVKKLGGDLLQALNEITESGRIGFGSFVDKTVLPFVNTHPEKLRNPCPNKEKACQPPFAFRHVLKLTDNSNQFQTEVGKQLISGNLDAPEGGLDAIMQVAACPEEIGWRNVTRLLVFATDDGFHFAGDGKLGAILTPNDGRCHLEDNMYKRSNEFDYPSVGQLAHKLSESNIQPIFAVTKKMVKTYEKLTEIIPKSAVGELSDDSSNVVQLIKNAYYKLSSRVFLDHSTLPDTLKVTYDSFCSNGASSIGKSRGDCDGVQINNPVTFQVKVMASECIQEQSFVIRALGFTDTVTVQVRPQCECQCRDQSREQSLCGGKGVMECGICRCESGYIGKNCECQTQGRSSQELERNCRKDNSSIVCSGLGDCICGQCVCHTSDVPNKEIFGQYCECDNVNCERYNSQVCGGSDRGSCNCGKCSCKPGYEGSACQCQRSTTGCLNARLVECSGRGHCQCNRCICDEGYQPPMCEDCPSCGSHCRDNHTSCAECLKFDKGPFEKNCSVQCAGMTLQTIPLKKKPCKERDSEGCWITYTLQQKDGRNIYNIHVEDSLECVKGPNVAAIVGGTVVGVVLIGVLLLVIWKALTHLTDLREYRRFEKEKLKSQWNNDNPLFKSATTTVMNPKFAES

As for `CCCCCCCCCCCCCC(=O)O[C@@H]1[C@@H](C)[C@@]2(O)[C@@H](C=C(CO)C[C@]3(O)C(=O)C(C)=C[C@@H]23)[C@@H]2C(C)(C)[C@]12OC(C)=O` [PMA, phorbol 12-myristate 13-acetate], on integrin CD11b/CD18, the “neutrophil adhesion to Fg on integrin activation by agonist” value is “dramatic increase”.
For the molecule `CC[C@H](C)C(=O)O[C@H]1C[C@@H](C)C=C2C=C[C@H](C)[C@H](CC[C@@H]3C[C@@H](O)CC(=O)O3)[C@H]21` [lovastatin], in the test with integrin CD11a/CD18, the IC50 was 25 µM.
